MMP13 inh: inhibitors of human MMP13; P45452; MMP-13 fTHP FRET cleavage, Mca fluorescence; inhibition, % at 4 µM; hit rate 0.07% among 65,000;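 active means inhibition above the mean of compound-free control plate wells plus 3 SD, cut at about 14% in these data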;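 further: 0% = DMSO wells and 100% = wells with reference MMP-13 inhibitor after basal subtraction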
Ecoli WT expand: E. coli BW25113 growth inhibition, expanded screen; OD600 absorbance; growth inhibition, % at 100 µM; hit rate 0.15% among 98,000; AID 710;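 active means growth inhibition above about 50% at one test dose, limit read from the data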;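 further: growth measured after 20 h incubation at 37 °C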
Ecoli tolC: growth inhibitors of E. coli BW25113 tolC mutant; OD615; growth inhibition, % at 10 µM (by protocol); hit rate 2.2% among 65,000; AID 573;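 active means growth inhibition at or above a cutoff equal to the mean over every tested compound plus 3 SD, cut at about 60% in these data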;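 further: growth measured after 20 h incubation at 37 °C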
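Assay system: tolC-deleted E. coli BW25113. Medium: kanamycin-containing LB broth (50 µg/mL). Dosing: 10 µM final, single dose. Timing: bacterial growth with compound for 20 h at 37 °C. Detection: A615 absorbance measurement. Read-out basis: growth inhibition in percent.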
AP ELISA ortho: alternative pathway complement inhibition, orthogonal assay | inhibition, % at 5 µM | hit rate 0.08% among 62,000 | Human serum alternative complement pathway, LPS-coated ELISA, C3 deposition; tested in compound mixtures;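 active means inhibition above 30% in each of the two pooled mixtures holding the compound, so the lower value exceeds 30%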;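 further: 0% = serum in Mg-EGTA without compound and 100% = EDTA serum blank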
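Test system: human serum alternative complement pathway, C3 deposition on LPS-coated wells; also added: Plate-bound LPS; doses: 5 µM per compound in ten-compound mixtures; schedule: 1 h at 37 °C; detection: Anti-C3 ELISA, OD 450 nm; evaluation: percent inhibition of C3 deposition onto LPS; repeats: two pool placements per compound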
E coli RNAP: blocks E. coli RNA polymerase transcription. hit rate 0.2% among 62,000. inhibition, %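 (tested at 10 µM)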. fluorescence transcription assay. AID 559; in the data active means inhibition above about 20%;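 further: 0% = enzyme without compound and 100% = no enzyme blank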
BAP1 block: inhibitors of human BAP1 deubiquitinase; Q92560; recombinant BAP1, Ub-AMC hydrolysis fluorescence kinetic; stronger effect = lower value; calls only at 20 µM; hit rate 0.48% among 72,000;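 active means activity remaining at or below 50% of control, provided the compound also passes the data quality filters; inactive means the rest, including low values that fail the filters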;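 further: 100% = DMSO wells rate and 0% = substrate alone blank rate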
Target sequence (Q92560 whole entry, looked up): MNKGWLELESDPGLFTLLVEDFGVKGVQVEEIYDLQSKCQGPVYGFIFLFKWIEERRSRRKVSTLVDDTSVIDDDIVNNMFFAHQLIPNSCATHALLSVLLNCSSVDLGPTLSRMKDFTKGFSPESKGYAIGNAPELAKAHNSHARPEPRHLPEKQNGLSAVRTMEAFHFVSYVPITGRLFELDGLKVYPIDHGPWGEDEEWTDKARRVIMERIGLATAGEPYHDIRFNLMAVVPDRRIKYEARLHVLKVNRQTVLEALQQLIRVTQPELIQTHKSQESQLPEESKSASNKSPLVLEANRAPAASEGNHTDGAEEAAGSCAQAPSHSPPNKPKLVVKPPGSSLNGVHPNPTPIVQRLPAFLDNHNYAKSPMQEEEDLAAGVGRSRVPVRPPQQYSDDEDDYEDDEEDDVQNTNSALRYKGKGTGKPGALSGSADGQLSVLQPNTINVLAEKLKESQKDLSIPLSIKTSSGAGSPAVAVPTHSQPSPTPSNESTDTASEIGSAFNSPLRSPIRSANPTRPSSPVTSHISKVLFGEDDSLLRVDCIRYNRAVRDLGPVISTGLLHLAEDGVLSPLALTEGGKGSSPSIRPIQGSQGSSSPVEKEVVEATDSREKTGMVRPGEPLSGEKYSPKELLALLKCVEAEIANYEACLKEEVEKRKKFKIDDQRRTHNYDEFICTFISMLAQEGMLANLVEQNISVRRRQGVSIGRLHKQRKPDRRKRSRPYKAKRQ
Active calls of the source: *; i = inactive; · = no result given. Only a selection was taken, and hits are over-represented in it overall.

SMILES	MMP13 inh	Ecoli WT expand	Ecoli tolC	AP ELISA ortho	E coli RNAP	BAP1 block
COc1ccccc1OCCSc1nnnn1-c1ccc(C)cc1	5	4	65*	19	5	i
O=C1NC(c2cccc(F)c2)Nc2sc3c(c21)CCCC3 (centres undefined)	·	·	·	·	·	i
Brc1ccc(-c2nnc3n2CCC3)cc1	·	·	·	·	·	i
CC1CN(S(=O)(=O)c2ccc(C(=O)Nc3nnc(-c4ccc5c(c4)CCCC5)o3)cc2)CC(C)O1 (centres undefined)	-2	4	97*	12	7	i
CCSc1nnc2c(n1)OC(c1cccc([N+](=O)[O-])c1)Nc1ccccc1-2 (centres undefined)	·	·	·	·	·	i
Cc1nc(N2CCN(Cc3ccc4c(c3)OCO4)CC2)c2oc3ccccc3c2n1	-2	·	95*	26	-5	·
COc1ccc(CNC(=O)C(C)NC(=O)c2cc3ccccc3o2)cc1 (centres undefined)	0	0	-14	16	39*	i
CC(C)(C)C(=O)NC(=S)Nc1ccccc1C(=O)Nc1ccccc1	·	1	·	·	·	·
CC1(C)Cc2ccccc2C(CCl)=N1	·	·	·	·	·	i
COc1cc(C=Nc2ccc(S(=O)(=O)Nc3ccccn3)cc2)ccc1OCc1ccccc1	·	·	·	·	·	i
COc1ccc(OC)c(-c2cc(C(=O)N3CCCc4ccccc43)no2)c1	3	-23	65*	0	7	i
CCCCNC(=O)Nc1nnc(-c2ccc(OCC)cc2)o1	·	-4	·	·	·	·
CCOc1ccc(NCc2nnc(SCC(=O)Nc3cc(C)on3)n2-c2ccc(OC)cc2)cc1	8	5	-4	12	25*	i
COc1ccc(-n2c(COc3cccc(C)c3)nnc2SCC(=O)NCc2ccco2)cc1	2	-19	20	1	22*	i
COc1ccc(C2(CNC(=O)c3ccccc3[N+](=O)[O-])CCCC2)cc1OC	·	·	·	·	·	i
CC1=C(C(=O)OCCOc2ccccc2)C2(O)C(=O)c3ccccc3C2(O)N1 (centres undefined)	·	·	·	·	·	i
COc1ccc(-n2c(C)cc(C(=O)COC(=O)Cn3cnc4ccccc43)c2C)cc1	-3	16	63*	9	10	i
CC(C)Cn1c(=O)c(C(=O)Nc2ccncc2)c(O)c2ccccc21	4	·	96*	6	·	·
O=C(Nc1nc2c(cc3c4c(cccc42)CC3)s1)c1ccc(S(=O)(=O)N2CCc3ccccc32)cc1	·	·	·	·	·	i
COc1ccc(CCNc2oc(COc3ccc(F)cc3)nc2C#N)cc1	0	1	96*	4	0	i
CN(c1ccccc1)C(c1ccc(F)cc1)c1nnnn1C1CCCC1 (centres undefined)	3	-15	73*	23	4	i
O=C(Nc1ccc(Cl)c(Cl)c1)OCc1cccnc1	-2	21	92*	1	7	i
CCn1nnc(NC(=O)CSc2ccc(Cl)cc2)n1	4	-3	-2	13	3	·
COc1ccc(C(=O)Nc2ccc(S(=O)(=O)N3CCCCC3C)cc2)c(OC)c1OC (centres undefined)	0	-12	66*	6	4	i
CCCn1nnnc1NC(=O)CSc1ccc(Cl)cc1	0	17	75*	8	2	i
SMILES	MMP13 inh	Ecoli WT expand	Ecoli tolC	AP ELISA ortho	E coli RNAP	BAP1 block
O=C(Nc1nnc(-c2ccc3c(c2)CCCC3)o1)C1COc2ccccc2O1 (centres undefined)	-6	0	100*	13	8	i
Cc1ccc(NC(=O)CCCCCN2C(=O)c3ccccc3C2=O)c(Br)c1	·	·	·	·	·	i
Cc1cc(C)c2oc(-c3ccc(C)c(NC(=O)c4cccc(F)c4)c3)nc2c1	·	·	·	·	·	i
Fc1ccc(C(c2ccc(F)cc2)N2CCN(C/C=C/c3ccccc3)CC2)cc1	7	·	76*	11	9	i
CCOc1cc(CNCCO)cc(Br)c1OCc1ccccc1Cl	·	48	·	·	·	·
COc1ccc2nc(NC(=O)C3CCN(S(=O)(=O)c4cccs4)CC3)sc2c1	·	-11	·	·	·	·
O=C1CCC(=O)N1CCC(c1ccc(F)cc1)c1ccco1 (centres undefined)	1	-5	-1	13	1	i
O=C(Cn1ccc([N+](=O)[O-])n1)Nc1ccc(I)cc1	·	·	·	·	·	i
COC(=O)c1ccccc1NC(=O)c1sc(N)nc1C	0	5	9	4	8	i
O=S(=O)(NCCSc1ccc(Cl)cc1)c1ccc2c(c1)OCCO2	0	-8	100*	19	9	i
CCOC(=O)C1=C(C)Nc2nnnn2C1c1ccc(OC(=O)c2ccccc2)cc1 (centres undefined)	·	·	·	·	·	i
Cn1c(NC(=O)c2ccccc2NC(=O)C(C)(C)C)nc2ccccc21	2	-1	99*	10	-1	i
Cc1ccc(C)c(-n2c(N)c(C(N)=O)sc2=S)c1	4	-1	12	7	40*	i
CCCCOc1ccc(S(=O)(=O)N2CCCCCC2)cc1	7	9	62*	21	·	i
CCCCc1c(O)nc(N2CCN(Cc3ccccc3)CC2)[nH]c1=O	3	0	-5	7	43*	i
O=C(CSc1nnc(-c2ccc(Br)cc2)n1C1CCCCC1)N1CCCC1	-2	-5	6	7	1	i
Cc1cc(C)nc(N2CCN(c3nc(C)nc4c3oc3ccccc34)CC2)n1	3	·	·	-6	6	·
O=C(O)CCC(=O)Nc1cccc(NC(=O)c2ccc(Br)cc2)c1	·	·	·	·	·	i
CN(C)S(=O)(=O)N(Cc1ccc(Br)cc1)c1ccccc1	4	8	88*	19	-3	i
CCOc1ccc2[nH]c3c(N4CCN(c5ccccn5)CC4)ncnc3c2c1	-58	-11	66*	-7	2	i
COc1ccc(O)c(C(=O)CC(=O)c2ccc(F)cc2)c1	-49	10	100*	15	5	i
CN1CCCN(C2CC(=O)N(c3ccc(Br)cc3)C2=O)CC1 (centres undefined)	·	·	·	·	·	i
CCOc1ccc(C2C(C(=O)c3ccco3)=C(O)C(=O)N2Cc2cccnc2)cc1 (centres undefined)	-2	-3	9	3	·	i
C=C(C)COc1ccc(-c2[nH]ncc2-c2ccc(OC)c(OC)c2)c(O)c1	-8	2	91*	8	·	i
CCC(C)C(=O)N1c2ccccc2C(N(C(=O)COc2ccccc2)c2ccccc2)CC1C (centres undefined)	·	·	·	·	·	i
CN(C)c1ccc(C2C=C(c3ccc(Cl)cc3OC(F)F)Nc3ncnn32)cc1 (centres undefined)	-5	-10	96*	19	-1	i

Screens as filed in PubChem BioAssay.
